Assay outcomes from PubChem.
Rows were chosen to be rich in hits. Some 5.8% of all compounds tested hit in one or more screens of this group.
IDH1 R132H inh – IDH1 R132H (human) inhibition; AID 624101; 70,000 tested, 0.18% active; O75874; inhibition, % at 10 µM; IDH1 R132H reductase, diaphorase/resazurin fluorescence, 60 min; in the data active = inhibition above about 34%; inconclusive = no clear call, values can overlap the other calls; inactive = below about 11%;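 also: 0% = DMSO and 100% = no enzyme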
Pf Dd2 inh – P. falciparum Dd2 growth inhibition; SYBR Green, 72 h; stronger effect = lower value; 94,000 tested, 2.3% active; activity change, % at 10 µM; AID 1159554; in the data active = activity change below about -80%; inconclusive = no clear call, values can overlap the other calls
T cruzi growth-1 – inhibitors of T. cruzi proliferation. 77,000 tested, 5.9% active. inhibition, % at 8.34 µM. AID 624255. T. cruzi beta-gal in NIH3T3, GalScreen luminescence, 90 h;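 active = mean inhibition above about 93%, with at least 55% of replicates each passing it, limit read from the data, passing the limit was not always enough; inconclusive = only one of those two conditions holds; inactive = neither condition holds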
GASC1 inh – KDM4C (human) demethylase inhibition; AID 720574; GST-KDM4C 2-372, H3K9me3 peptide, LANCE TR-FRET; inhibition, % at 12.5 µM; 96,000 tested, 0.15% active;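 active = mean replicate inhibition above about 25%, with at least 55% of replicates also reaching it, limit read from the data, passing the limit was not always enough; inconclusive = only one of those two conditions met; inactive = neither condition met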
Target sequence (Q9H3R0 2-372 limits assumed): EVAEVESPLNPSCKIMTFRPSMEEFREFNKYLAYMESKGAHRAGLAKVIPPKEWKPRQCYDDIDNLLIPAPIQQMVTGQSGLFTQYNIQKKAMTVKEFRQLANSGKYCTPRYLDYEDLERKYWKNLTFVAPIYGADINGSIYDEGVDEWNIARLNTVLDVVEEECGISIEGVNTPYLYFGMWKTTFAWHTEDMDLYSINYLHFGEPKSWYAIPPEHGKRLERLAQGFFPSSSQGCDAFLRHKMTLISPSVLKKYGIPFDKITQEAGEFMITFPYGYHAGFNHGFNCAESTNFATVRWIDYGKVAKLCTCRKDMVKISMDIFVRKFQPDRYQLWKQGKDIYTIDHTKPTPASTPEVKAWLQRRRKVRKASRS
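Material: GST-tagged GASC-1 (JMJD2C) catalytic fragment, aa 2-372 / Quantity: enzyme final amount 10 nM / Medium: HEPES buffer, pH 7.5, plus ascorbate / Doses: one test concentration per compound / Incubation: 30 min reaction, 60 min detection, RT / Measured by: LANCE TR-FRET / Read-out: inhibition from TR-FRET ratio decrease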
T cruzi growth-2 – blocks T. cruzi growth in NIH3T3 host cells. shares compounds with T cruzi growth-1. T. cruzi beta-gal in NIH3T3, GalScreen luminescence, 90 h. inhibition, % at 8.35 µM. 5,600 tested, 72% active. AID 651739;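 active = mean replicate inhibition above about 95% and at least 55% of replicates individually reaching it, limit read from the data; inconclusive = only one of the two criteria is met; inactive = neither criterion is met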
T cruzi growth-3 – inhibitors of T. cruzi proliferation. inhibition, % at 2.09 µM. 5,600 tested, 21% active. shares compounds with T cruzi growth-1. T. cruzi beta-gal in NIH3T3, GalScreen luminescence, 90 h;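 active = mean inhibition above about 95%, with at least 55% of replicates also reaching it, limit read from the data; inconclusive = meets just one of the two conditions; inactive = meets neither condition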;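 also: plate controls were neutral control median for no effect and positive control median for full effect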
3T3 cytotox – kills mouse NIH/3T3 fibroblasts; shares compounds with T cruzi growth-1; cytotoxicity (signal decrease), % at 8.35 µM; NIH/3T3 viability, CellTiter-Glo ATP luminescence, 90 h; 5,600 tested, 14% active;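 active = mean signal decrease across replicates above about 35% based on untreated-well scatter, with enough replicates individually passing, limit read from the data; inconclusive = no rule stated though some were filed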;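 also: 0% = median of neutral control wells and 100% = median of positive control wells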
NIH3T3 tox 2 – kills mouse NIH/3T3 fibroblasts | shares compounds with T cruzi growth-1 | NIH/3T3 viability, CellTiter-Glo ATP luminescence, 90 h | inhibition, % at 24.9 µM | 5,600 tested, 56% active;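 active = mean loss of cell viability signal at or above a set limit, and enough replicates individually reaching it; inconclusive = meets only the mean limit or only the replicate share; inactive = meets neither condition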;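 also: 0% = median of neutral control wells and 100% = median of positive control wells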
* hit, by the source's call; ? = inconclusive; . = no result shown.

SMILES	IDH1 R132H inh	Pf Dd2 inh	T cruzi growth-1	GASC1 inh	T cruzi growth-2	T cruzi growth-3	3T3 cytotox	NIH3T3 tox 2
CCS(=O)(=O)N1CCCCN2[C@@H](CO)[C@H](c3ccc(-c4ccccc4F)cc3)[C@@H]2C1	.	-11	?	0	104*	51	17	42*
C[C@@H]1CN([C@@H](C)CO)C(=O)CCCn2nncc2CO[C@H]1CN(C)Cc1ccc(C(=O)Nc2ccccc2N)cc1	.	-11	110*	4	101*	107*	9	36*
C[C@H]1CN([C@@H](C)CO)C(=O)c2cc(C#Cc3ccccc3)cnc2O[C@@H]1CN(C)C(=O)CCN1CCCCC1	-1	-52	26	-4	.	.	.	.
O=C(C1CCOCC1)N1CC[C@@H]2[C@H]1c1cc(-c3cccc(F)c3)ccc1N[C@@H]2CO	.	5	49	-1	.	.	.	.
C[C@@H]1CN([C@@H](C)CO)C(=O)c2cc(NS(=O)(=O)c3cccs3)ccc2O[C@H]1CN(C)Cc1ccc(C(=O)Nc2ccccc2N)cc1	0	-57	108*	0	97*	63	4	5
C[C@H](CO)N1C[C@H](C)[C@H](CN(C)S(=O)(=O)c2ccc(F)cc2)Oc2cc(Br)ccc2S1(=O)=O	-6	-7	98*	-2	100*	29	33	65*
O=C(/C=C/c1ccccc1)OC[C@]12O[C@H]1[C@@H](O)[C@@H]1C=CO[C@@H](O[C@@H]3O[C@H](CO)[C@@H](O)[C@H](O)[C@H]3O)[C@@H]12	0	.	.	.	.	.	.	.
C[C@@H]1CN([C@@H](C)CO)C(=O)c2cc(NS(=O)(=O)c3ccc(Cl)cc3)ccc2O[C@@H]1CN(C)Cc1ccc(C(F)(F)F)cc1	1	8	126*	-4	96*	46	68*	104*
Cc1cccc(S(=O)(=O)N2C[C@H]3[C@@H](c4ccccc42)[C@@H](CO)N3CC2CCOCC2)c1	.	-24	34	3	.	.	.	.
CCCN1C[C@@H](C)[C@H](OC)CN(C)C(=O)c2cc(NC(=O)Nc3cccc(OC)c3)ccc2OC[C@H]1C	0	.	102*	.	110*	75	-2	54*
CCS(=O)(=O)N1CCCCN2[C@@H](CO)[C@@H](c3ccc(-c4ccc(C#N)cc4)cc3)[C@@H]2C1	.	-51	99*	-2	65	24	17	39*
C[C@@H](O)C#Cc1ccc([C@@H]2[C@H]3CN(C(=O)c4cccc(F)c4)CCCCN3[C@H]2CO)cc1	.	20	36	0	.	.	.	.
Cc1ccc(S(=O)(=O)N(C)C[C@H]2OCCCC[C@@H](C)Oc3ccc(NC(=O)Cc4ccccc4)cc3C(=O)N([C@@H](C)CO)C[C@H]2C)cc1	.	-65	108*	-1	106*	61	-19	-3
C[C@@H]1CN([C@@H](C)CO)C(=O)c2cc(NS(=O)(=O)c3ccc(Cl)cc3)ccc2O[C@@H](C)CCCCO[C@@H]1CN(C)Cc1ccccc1	.	-32	100*	-1	89	71	-37	105*
O=C(NCCCN1CCCC1=O)c1cc(-c2cccnc2)nc2ccc(Br)cc12	0	.	.	.	.	.	.	.
O=C(CCN1CCCCC1)NCC[C@H]1CC[C@H](NC(=O)Cc2cccnc2)[C@@H](CO)O1	0	27	-33	0	.	.	.	.
Cc1ccc(S(=O)(=O)Nc2ccc3c(c2)C(=O)N([C@H](C)CO)C[C@H](C)[C@H](CN(C)S(=O)(=O)c2ccc(C)cc2)O3)cc1	-2	-55	51	-1	.	.	.	.
COC(=O)[C@@H]1OC(=O)C2OC23[C@@]1(C)CCC1[C@]2(C)C(C[C@@H](O)[C@]13C)C(C)(C)[C@H](OC(C)=O)C[C@@H]2OC(C)=O (stereo not given in full)	0	.	.	.	.	.	.	.
COc1ccccc1CNC(=O)C[C@@H]1CC[C@@H]2[C@H](COC[C@@H](O)CN2C(=O)Nc2ccccc2)O1	.	-3	-21	-1	.	.	.	.
C[C@@H]1CN([C@H](C)CO)S(=O)(=O)c2ccc(C#Cc3ccc(F)cc3)cc2O[C@@H]1CN(C)S(=O)(=O)c1ccc(F)cc1	0	-63	?	1	?	112*	12	71*
N#Cc1ccc(-c2ccc3c(c2)[C@@H]2[C@@H](CCN2S(=O)(=O)c2ccccc2F)[C@H](CO)N3)cc1	.	24	36	0	.	.	.	.
CCCN(C)C[C@@H]1Oc2cc(C#Cc3ccccc3F)ccc2S(=O)(=O)N([C@@H](C)CO)C[C@@H]1C	0	-76	?	0	112*	89	23	106*
CN1C(=O)c2cc(NC(=O)Nc3ccc(Cl)cc3)ccc2OC[C@H]2O[C@@H](CC(=O)NCCN3CCCCC3)CC[C@H]21	.	0	-12	0	.	.	.	.
C[C@@H]1CCCCO[C@@H](CN(C)CC2CCCCC2)[C@@H](C)CN([C@@H](C)CO)C(=O)c2cc(NC(=O)Nc3ccc(F)cc3)ccc2O1	2	-77	119*	0	103*	93	30	104*
CCS(=O)(=O)N1CCCCN2[C@H](C1)[C@H](c1ccc(C#Cc3ccccn3)cc1)[C@@H]2CO	.	-19	96*	0	94	54	-2	1
SMILES	IDH1 R132H inh	Pf Dd2 inh	T cruzi growth-1	GASC1 inh	T cruzi growth-2	T cruzi growth-3	3T3 cytotox	NIH3T3 tox 2
COc1cccc(-c2ccc3c(c2)[C@H]2[C@H](CCN2C(=O)c2cnccn2)[C@H](CO)N3)c1	.	-12	74	5	.	.	.	.
CN1C(=O)c2cc(NC(=O)c3cccc(Cl)c3)ccc2OC[C@@H]2O[C@@H](CC(=O)NC3CCCCC3)CC[C@H]21	.	-7	96*	3	?	43	9	?
C[C@@H]1CN([C@H](C)CO)S(=O)(=O)c2ccc(/C=C/c3ccccc3)cc2O[C@H]1CN(C)Cc1cncnc1	-2	-67	107*	-3	98*	85	59*	65*
C[C@@H]1CN([C@H](C)CO)C(=O)c2c(c3ccccc3n2C)-c2ccccc2CO[C@@H]1CN(C)Cc1ccc(Oc2ccccc2)cc1	.	-71	.	-2	.	.	.	.
COCc1cn(CC[C@H]2CC[C@@H](NC(=O)CCN3CCCCC3)[C@H](CO)O2)nn1	0	17	-55	3	.	.	.	.
COc1ccc(S(=O)(=O)N2CCCCN3[C@H](C2)[C@@H](c2ccc(C#CCC(C)C)cc2)[C@@H]3CO)cc1	.	-18	65	0	.	.	.	.
